Experimental data from PMC4516694 (Bioorganic & medicinal chemistry, 2015).

Tests used:
CRF1 receptor [1] = test: Non-human primate microPET imaging; type: in vivo, male cynomolgus monkey; conditions: anesthetized cynomolgus monkey
Procedure, shortened: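 Male cynomolgus monkey on a Siemens MicroPET Focus 220. A Co-57 point-source transmission scan was used for attenuation correction. F-18 radiotracer given by saphenous vein injection, then dynamic imaging for 120 min.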

Rat microPET imaging = type: in vivo, male Sprague-Dawley rat; conditions: anesthetized rat
Procedure, shortened: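 One male Sprague-Dawley rat on an Inveon microPET/CT: isoflurane induction at 3–4%, maintained at 1–1.5% by nose cone. Prone, warmed with circulating air; Co-57 transmission scan for attenuation correction. F-18 radiotracer given by tail vein injection, then dynamic imaging for 60 min.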

[2] = molecular target: T1, transfected human CRF1 receptors in HEK293T cells (Homo sapiens, UniProt P34998); test: In vitro competition binding assay at 23 °C vs. [125I]-Tyr0-sauvagine; conditions: for Ki: Ki (nM) ± SEM, vs. [125I]-Tyr0-sauvagine, HEK293T cell membranes
T1 sequence (P34998 24-415): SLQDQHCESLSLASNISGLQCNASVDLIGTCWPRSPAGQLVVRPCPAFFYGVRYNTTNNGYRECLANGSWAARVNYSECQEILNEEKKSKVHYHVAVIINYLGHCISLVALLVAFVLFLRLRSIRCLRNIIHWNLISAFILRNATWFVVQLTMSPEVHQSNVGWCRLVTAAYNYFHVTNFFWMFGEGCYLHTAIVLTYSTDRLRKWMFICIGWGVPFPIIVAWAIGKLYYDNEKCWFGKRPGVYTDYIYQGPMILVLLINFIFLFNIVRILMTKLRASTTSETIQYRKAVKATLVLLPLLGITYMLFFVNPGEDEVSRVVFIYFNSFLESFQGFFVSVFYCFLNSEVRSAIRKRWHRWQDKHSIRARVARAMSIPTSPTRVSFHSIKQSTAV
Procedure, shortened: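 Human CRF1 plasmid transiently lipofected into HEK293T (DMEM, 10% FBS, grown to 75% confluency); cells harvested 48 h post-transfection; membranes homogenized in pH 7.2 HEPES/MgCl2/EGTA/BSA/aprotinin buffer. ~80 pM [125I]sauvagine plus test compound (10−13–10−5 M final), 2 h, 23 °C; filtered over polyethyleneamine-soaked filters and cold-washed. Triplicates; Ki by one-site competition fit (Kd 0.5 nM); ratios from Ki values.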

CRF1 receptor [3] = conditions: read-out: Ki, previously reported value; cited from earlier work

Cc1cc(N(C)CCCC[18F])n2nc(C)c(-c3ccc(Cl)cc3Cl)c2n1 [[^18F]28, 3-(2,4-dichlorophenyl)-N-(4-[^18F]fluorobutyl)-N,2,5-trimethylpyrazolo[1,5-a]pyrimidin-7-amine]
brain penetrance (CRF1 receptor [1]; microPET): brain penetrance was achieved
radioactivity uptake in the skull and sphenoid region / defluorination (CRF1 receptor [1]; microPET TACs): high radioactivity uptake in the skull, and sphenoid bone and/or sphenoid sinus, suggests defluorination
specific binding in brain (high vs low CRF1 receptor density regions) (CRF1 receptor [1]; microPET TACs): little or no specific binding
liver uptake (SUV) (Rat microPET imaging; at 3 min, tail vein injection): 5.4 SUV
brain uptake (SUV) (Rat microPET imaging; at 5 min, tail vein injection): 2 SUV
brain penetrance (Rat microPET imaging; microPET): brain penetrance was achieved
stability to defluorination (bone visualization) (Rat microPET imaging; microPET): stable to defluorination

CCN(CCCCF)c1cc(C)nc2c(-c3ccc(Cl)cc3Cl)c(C)nn12 [Compound 29, 3-(2,4-dichlorophenyl)-N-ethyl-N-(4-fluorobutyl)-2,5-dimethylpyrazolo[1,5-a]pyrimidin-7-amine]
Ki ([2]; 23 °C): 0.47 ± 0.1 nM

CCN(CCOCCF)c1cc(C)nc2c(-c3ccc(Cl)cc3Cl)c(C)nn12 [Compound 27, 3-(2,4-dichlorophenyl)-N-ethyl-N-(2-(2-fluoroethoxy)ethyl)-2,5-dimethylpyrazolo[1,5-a]pyrimidin-7-amine]
Ki ([2]; 23 °C): 1.17 ± 0.07 nM
fold loss of affinity relative to 29 ([2]; ratio of Ki values, Table 1): ~ 2.5 fold

Cc1cc(N(CCF)CCCCF)n2nc(C)c(-c3ccc(Cl)cc3Cl)c2n1 [Compound 30, 3-(2,4-dichlorophenyl)-N-(4-fluorobutyl)-N-(2-fluoroethyl)-2,5-dimethylpyrazolo[1,5-a]pyrimidin-7-amine]
Ki ([2]; 23 °C): 0.59 ± 0.04 nM

Cc1cc(N(C)CCOCC[18F])n2nc(C)c(-c3ccc(Cl)cc3Cl)c2n1 [[^18F]26, 3-(2,4-dichlorophenyl)-N-(2-(2-[^18F]fluoroethoxy)ethyl)-N,2,5-trimethylpyrazolo[1,5-a]pyrimidin-7-amine]
brain uptake and washout compared with the other radiotracers (CRF1 receptor [1]; microPET TACs): entered the brain more rapidly and washed out more rapidly
radioactivity uptake in the skull and sphenoid region / defluorination (CRF1 receptor [1]; microPET TACs): rapid uptake and then a steady washout

[2H]C([2H])([18F])C([2H])([2H])C([2H])([2H])C([2H])([2H])N(C)c1cc(C)nc2c(-c3ccc(Cl)cc3Cl)c(C)nn12 [[^18F]28-d8, 3-(2,4-dichlorophenyl)-N-(4-[^18F]fluorobutyl-1,1,2,2,3,3,4,4-d8)-N,2,5-trimethylpyrazolo[1,5-a]pyrimidin-7-amine]
brain uptake and washout compared with the other radiotracers (CRF1 receptor [1]; microPET TACs): very similar to that of [^18F]28
radioactivity uptake in the skull and sphenoid region / defluorination (CRF1 receptor [1]; microPET TACs): reduced somewhat relative to [^18F]28 but defluorination was not completely prevented

CCN(CCCC[18F])c1cc(C)nc2c(-c3ccc(Cl)cc3Cl)c(C)nn12 [[^18F]29, 3-(2,4-dichlorophenyl)-N-ethyl-N-(4-[^18F]fluorobutyl)-2,5-dimethylpyrazolo[1,5-a]pyrimidin-7-amine]
fold stronger binding affinity relative to [18F]28 [2]: ~ 2 fold
brain uptake and washout compared with the other radiotracers (CRF1 receptor [1]; microPET TACs): the overall amount of uptake was less
radioactivity uptake in the skull and sphenoid region / defluorination (CRF1 receptor [1]; microPET TACs): less than that of [^18F]28 and [^18F]28-d8

Cc1cc(N(C)CCOCCF)n2nc(C)c(-c3ccc(Cl)cc3Cl)c2n1 [Compound 26, 3-(2,4-dichlorophenyl)-N-(2-(2-fluoroethoxy)ethyl)-N,2,5-trimethylpyrazolo[1,5-a]pyrimidin-7-amine]
decrease in affinity relative to compounds 27, 28, 29 and 30 ([2]; 23 °C): ≥ 10 fold
Ki ([2]; 23 °C): 12.4 ± 1.06 nM
fold loss of affinity relative to 29 ([2]; ratio of Ki values, Table 1): ~ 26 fold
fold loss of affinity upon changing 28 to 26 ([2]; ratio of Ki values, Table 1): ~12 fold
fold lower binding affinity than 27 or 28 ([2]; ratio of Ki values, Table 1): 10 – 12 fold

Cc1cc(N(C)CCCCF)n2nc(C)c(-c3ccc(Cl)cc3Cl)c2n1 [Compound 28, 3-(2,4-dichlorophenyl)-N-(4-fluorobutyl)-N,2,5-trimethylpyrazolo[1,5-a]pyrimidin-7-amine]
Ki ([2]; 23 °C): 1.07 ± 0.21 nM
fold loss of affinity relative to 29 ([2]; ratio of Ki values, Table 1): ~ 2.3 fold

CCN(CCOCC[18F])c1cc(C)nc2c(-c3ccc(Cl)cc3Cl)c(C)nn12 [[^18F]27, 3-(2,4-dichlorophenyl)-N-ethyl-N-(2-(2-[^18F]fluoroethoxy)ethyl)-2,5-dimethylpyrazolo[1,5-a]pyrimidin-7-amine]
radioactivity uptake in the skull and sphenoid region / defluorination (CRF1 receptor [1]; microPET TACs): rapid uptake and then a steady washout
specific binding in brain (high vs low CRF1 receptor density regions) (CRF1 receptor [1]; microPET TACs): little or no specific binding
time of peak brain uptake (CRF1 receptor [1]; microPET TACs): 5 to 15 min

CCCCN(CC)c1cc(C)nc2c(-c3ccc(Cl)cc3Cl)c(C)nn12 [Compound 22, N-butyl-3-(2,4-dichlorophenyl)-N-ethyl-2,5-dimethylpyrazolo[1,5-a]pyrimidin-7-amine]
Ki ([2]; 23 °C): 0.46 ± 0.06 nM
Ki (CRF1 receptor [3]): 0.9 ± 0.1 nM

CCCN(CCC)c1cc(C)nc2c(-c3ccc(Cl)cc3Cl)c(C)nn12 [Compound 21, 3-(2,4-dichlorophenyl)-2,5-dimethyl-N,N-dipropylpyrazolo[1,5-a]pyrimidin-7-amine]
Ki ([2]; 23 °C): 0.47 ± 0.08 nM
